Laboratory results taken from ChEMBL document CHEMBL1125313, “Analogs of Ac-CCK-7 incorporating dipeptide mimics in place of Met28-Gly29” (J Med Chem, 1992).
Starred links: 1 amine or outer side, 2 acyl side, 3 side chain; linkers in the order of their positions; H or OH if unused. Non-standard residues stand in square brackets, D forms with d. Residues, ends and D or L forms follow the SMILES beside them. Phe(4-SO3H) = N[C@@H](Cc1ccc(S(=O)(=O)O)cc1)C(=O)O; X3 = O=C(C[C@@H]1CCCC[C@@H]1N[*:1])[*:2]; X5 = O=C(C[C@H]1CCCC[C@@H]1N[*:1])[*:2]; X1 = Cc1c(N[*:1])cccc1C(=O)[*:2]; X4 = Cc1ccc(N[*:1])cc1C(=O)[*:2]; 3Abz = Nc1cccc(C(=O)O)c1; 4Abz = Nc1ccc(C(=O)O)cc1; CO = O=C([*:1])[*:2]; Ahx = NCCCCCC(=O)O; Ava = NCCCCC(=O)O; GABA = NCCCC(=O)O; βAla = NCCC(=O)O

Assays:
Rattus norvegicus [1] = assay: Dose which caused 50% inhibition of the control intake was determined by log-probit analysis after intraperitoneal administration; assay type: functional; conditions: ip
Outline: (§1)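 Male Sprague-Dawley rats fed in one of two meal models, peptide ip. In "1-2-1" model, rats trained 4 days to eat ground chow 9–10 a.m. and 12–1 p.m., dosed 15 min before first meal, groups of 5–6. Or rats fasted 17 h overnight, given vehicle (100% DMSO) or peptide ip, 0.33 mL/kg, food weighed after 1 h, groups of 5–7. First-hour intake as % of control. ED50 from log-probit analysis; t-test versus controls.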

[2] = target: T1, Gastrin/cholecystokinin type B receptor (Bos taurus, UniProt P79266); assay: Inhibition of [3H]propionyl-CCK-8 binding to Cholecystokinin type B receptor in bovine striatum; assay type: tissue-based
T1 sequence (P79266 whole entry): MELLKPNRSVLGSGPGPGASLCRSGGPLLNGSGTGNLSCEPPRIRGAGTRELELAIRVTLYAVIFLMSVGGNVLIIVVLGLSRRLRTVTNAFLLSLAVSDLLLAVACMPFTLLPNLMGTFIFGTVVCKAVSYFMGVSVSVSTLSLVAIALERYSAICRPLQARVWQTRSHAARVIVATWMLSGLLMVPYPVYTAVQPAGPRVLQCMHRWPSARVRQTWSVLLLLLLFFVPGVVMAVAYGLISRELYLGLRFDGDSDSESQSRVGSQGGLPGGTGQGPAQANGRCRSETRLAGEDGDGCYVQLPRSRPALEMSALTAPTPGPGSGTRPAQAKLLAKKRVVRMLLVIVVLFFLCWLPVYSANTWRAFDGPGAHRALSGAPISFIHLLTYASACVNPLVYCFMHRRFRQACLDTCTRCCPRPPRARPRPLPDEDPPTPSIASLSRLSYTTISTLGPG
Outline: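 Frozen bovine striatum homogenized at 0 °C in 10 mM HEPES, 130 mM NaCl, 5 mM MgCl2, pH 7.4. Pellet (48000g) resuspended in same buffer plus PMSF and bacitracin, ~0.26 mg protein per 2 mL. Incubated 30 min at 25 °C with 0.15 nM (final) [propionyl-3H]CCK-8. GF/B filtration, scintillation counting. Nonspecific binding with 1 μM CCK-8. IC50 by log-probit; actives confirmed in duplicate.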

Rattus norvegicus [3] = assay: Compound was evaluated for its ability to suppress food intake in one of two meal-fed rats after intraperitoneal administration of 1240 ug/kg; assay type: functional; outline: as §1
[4] = target: T2, Cholecystokinin receptor type A (Rattus norvegicus, UniProt P30551); assay: The compound was tested in vitro for inhibition of specific [3H]propionyl-CCK-8 binding to Cholecystokinin type A receptor in rat pancreatic membranes; assay type: cell membranes, Membrane
T2 sequence (P30551 whole entry): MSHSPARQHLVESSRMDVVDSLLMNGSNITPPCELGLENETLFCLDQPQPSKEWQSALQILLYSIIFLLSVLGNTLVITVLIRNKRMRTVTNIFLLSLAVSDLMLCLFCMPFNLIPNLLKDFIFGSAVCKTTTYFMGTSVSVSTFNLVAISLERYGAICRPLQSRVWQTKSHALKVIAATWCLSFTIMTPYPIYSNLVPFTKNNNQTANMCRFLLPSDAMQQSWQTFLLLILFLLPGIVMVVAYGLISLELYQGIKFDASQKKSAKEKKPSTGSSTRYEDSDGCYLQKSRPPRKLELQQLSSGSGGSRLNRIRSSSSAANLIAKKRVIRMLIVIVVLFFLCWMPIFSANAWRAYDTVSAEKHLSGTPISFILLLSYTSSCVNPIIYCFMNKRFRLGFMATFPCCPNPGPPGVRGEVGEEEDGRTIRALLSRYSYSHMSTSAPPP
Outline: (§2)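 Fresh pancreas from fasted rats homogenized at 0 °C in 10 mM HEPES, 130 mM NaCl, 5 mM MgCl2, pH 7.4. Pellet (48000g) resuspended in same buffer plus PMSF and bacitracin, ~0.100 mg protein per 1 mL. Incubated 30 min at 25 °C with 0.15 nM (final) [propionyl-3H]CCK-8. Filtered on GF/B and counted. Nonspecific binding with 1 μM CCK-8. IC50 by log-probit; actives confirmed in duplicate.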

Rattus norvegicus [5] = assay: Compound was evaluated for its ability to suppress food intake in one of two meal-fed rats after intraperitoneal administration of 320 ug/kg; assay type: functional; outline: as §1
[6] = target: T2, Cholecystokinin receptor type A; assay: The compound was tested in vitro for inhibition of specific [3H]propionyl-CCK-8 binding to cholecystokinin type A receptor in rat pancreatic membranes; assay type: cell membranes, Membrane; outline: as §2
Rattus norvegicus [7] = assay: Compound was evaluated for its ability to suppress food intake in one of two meal-fed rats after intraperitoneal administration of 32 ug/kg; assay type: functional; outline: as §1
Rattus norvegicus [8] = assay: Compound was evaluated for its ability to suppress food intake in one of two meal-fed rats after intraperitoneal administration of 3 ug/kg; assay type: functional; outline: as §1
Rattus norvegicus [9] = assay: Compound was evaluated for its ability to suppress food intake in one of two meal-fed rats after intraperitoneal administration of 10 ug/kg; assay type: functional; outline: as §1
[10] = Dose which caused 50% inhibition of the control intake was determined by log-probit analysis after intraperitoneal administration (CCK-8 receptor); conditions: Rattus norvegicus
Rattus norvegicus [11] = assay: Compound was evaluated for its ability to suppress food intake in one of two meal-fed rats after intraperitoneal administration of 14 ug/kg; assay type: functional; outline: as §1
Rattus norvegicus [12] = assay: Compound was evaluated for its ability to suppress food intake in one of two meal-fed rats after intraperitoneal administration of […]; assay type: functional
Rattus norvegicus [13] = assay: Compound was evaluated for its ability to suppress food intake in one of two meal-fed rats after intraperitoneal administration of 0.3 ug/kg; assay type: functional; outline: as §1
Rattus norvegicus [14] = assay: Compound was evaluated for its ability to suppress food intake in one of two meal-fed rats after intraperitoneal administration of 20 ug/kg; assay type: functional; outline: as §1

SMILES | ED50 (Rattus norvegicus [1]) | IC50 [2] | IC50 [4] | Control (Rattus norvegicus [5]) | IC50 [6] | Control (Rattus norvegicus [7]) | Control (Rattus norvegicus [8]) | further results
CSCC[C@H](NC(=O)[C@H](Cc1c[nH]c2ccccc12)NC(=O)c1ccc(NC(=O)[C@H](Cc2ccc(S(=O)(=O)O)cc2)NC(=O)O)cc1)C(=O)N[C@@H](CC(=O)O)C(=O)N[C@@H](Cc1ccccc1)C(N)=O ({CO}-[Phe(4-SO3H)][4Abz]WMDF-NH2) | > 1240 µmol/kg | 0.085 nM | 1600 nM |  |  |  |  | Control (Rattus norvegicus [3]): 75%
CSCC[C@H](NC(=O)[C@H](Cc1c[nH]c2ccccc12)NC(=O)C[C@H]1CCCC[C@@H]1NC(=O)[C@H](Cc1ccc(S(=O)(=O)O)cc1)NC(=O)O)C(=O)N[C@@H](CC(=O)O)C(=O)N[C@@H](Cc1ccccc1)C(N)=O ({CO}-[Phe(4-SO3H)][X5]WMDF-NH2) | > 320 µmol/kg |  | 165 nM | 90% |  |  |  | 
CSCC[C@H](NC(=O)[C@H](Cc1c[nH]c2ccccc12)NC(=O)CCNC(=O)[C@H](Cc1ccc(S(=O)(=O)O)cc1)NC(=O)O)C(=O)N[C@@H](CC(=O)O)C(=O)N[C@@H](Cc1ccccc1)C(N)=O ({CO}-[Phe(4-SO3H)][βAla]WMDF-NH2) |  | 3600 nM |  |  | 10000 nM | 108% |  | 
CSCC[C@H](NC(=O)[C@H](Cc1c[nH]c2ccccc12)NC(=O)c1cccc(NC(=O)[C@H](Cc2ccc(S(=O)(=O)O)cc2)NC(=O)O)c1)C(=O)N[C@@H](CC(=O)O)C(=O)N[C@@H](Cc1ccccc1)C(N)=O ({CO}-[Phe(4-SO3H)][3Abz]WMDF-NH2) | 3 µmol/kg | 0.48 nM | 2.1 nM | 4% |  | 14% | 52% | 
CSCC[C@H](NC(=O)[C@H](Cc1c[nH]c2ccccc12)NC(=O)CCCCCNC(=O)[C@H](Cc1ccc(S(=O)(=O)O)cc1)NC(=O)O)C(=O)N[C@@H](CC(=O)O)C(=O)N[C@@H](Cc1ccccc1)C(N)=O ({CO}-[Phe(4-SO3H)][Ahx]WMDF-NH2) |  | 13 nM |  | 80% | 360 nM |  |  | 
CSCC[C@H](NC(=O)[C@H](Cc1ccc(S(=O)(=O)O)cc1)NC(=O)O)C(=O)NCC(=O)N[C@@H](Cc1c[nH]c2ccccc12)C(=O)N[C@@H](CCSC)C(=O)N[C@@H](CC(=O)O)C(=O)N[C@@H](Cc1ccccc1)C(N)=O ({CO}-[Phe(4-SO3H)]MGWMDF-NH2) |  | 4.4 nM |  |  | 0.6 nM | 6% | 81% | Control (Rattus norvegicus [9]): 36%; ED50 [10]: 7 µmol/kg
CSCC[C@H](NC(=O)[C@H](Cc1c[nH]c2ccccc12)NC(=O)c1cccc(NC(=O)[C@H](Cc2ccc(S(=O)(=O)O)cc2)NC(=O)O)c1C)C(=O)N[C@@H](CC(=O)O)C(=O)N[C@@H](Cc1ccccc1)C(N)=O ({CO}-[Phe(4-SO3H)][X1]WMDF-NH2) | 24 µmol/kg | 0.91 nM | 2.7 nM | 5.9% |  | 44% |  | Control (Rattus norvegicus [11]): 58%; Control (Rattus norvegicus [12]): 104%
CSCC[C@H](NC(=O)[C@H](Cc1c[nH]c2ccccc12)NC(=O)CCCNC(=O)[C@H](Cc1ccc(S(=O)(=O)O)cc1)NC(=O)O)C(=O)N[C@@H](CC(=O)O)C(=O)N[C@@H](Cc1ccccc1)C(N)=O ({CO}-[Phe(4-SO3H)][GABA]WMDF-NH2) |  | 1.8 nM |  | 1% | 4.9 nM | 11% | 69% | Control (Rattus norvegicus [13]): 104%; ED50 [10]: 4.7 µmol/kg; Control (Rattus norvegicus [14]): 6%
CSCC[C@H](NC(=O)[C@H](Cc1c[nH]c2ccccc12)NC(=O)C[C@@H]1CCCC[C@@H]1NC(=O)[C@H](Cc1ccc(S(=O)(=O)O)cc1)NC(=O)O)C(=O)N[C@@H](CC(=O)O)C(=O)N[C@@H](Cc1ccccc1)C(N)=O ({CO}-[Phe(4-SO3H)][X3]WMDF-NH2) | > 320 µmol/kg | 3.4 nM | 161 nM | 80% |  |  |  | 
CSCC[C@H](NC(=O)[C@H](Cc1c[nH]c2ccccc12)NC(=O)c1cc(NC(=O)[C@H](Cc2ccc(S(=O)(=O)O)cc2)NC(=O)O)ccc1C)C(=O)N[C@@H](CC(=O)O)C(=O)N[C@@H](Cc1ccccc1)C(N)=O ({CO}-[Phe(4-SO3H)][X4]WMDF-NH2) | > 320 µmol/kg | 5 nM | 73 nM | 95% |  |  |  | 
CSCC[C@H](NC(=O)[C@H](Cc1c[nH]c2ccccc12)NC(=O)CCCCNC(=O)[C@H](Cc1ccc(S(=O)(=O)O)cc1)NC(=O)O)C(=O)N[C@@H](CC(=O)O)C(=O)N[C@@H](Cc1ccccc1)C(N)=O ({CO}-[Phe(4-SO3H)][Ava]WMDF-NH2) |  | 9 nM |  | 9% | 22 nM | 54% | 102% | 
CSCC[C@H](NC(=O)[C@H](Cc1c[nH]c2ccccc12)NC(=O)CNC(=O)[C@H](Cc1ccc(S(=O)(=O)O)cc1)NC(=O)O)C(=O)N[C@@H](CC(=O)O)C(=O)N[C@@H](Cc1ccccc1)C(N)=O ({CO}-[Phe(4-SO3H)]GWMDF-NH2) |  | 1300 nM |  |  | 1200 nM | 69% |  | 
